According to ChEMBL document CHEMBL2150952 (J Med Chem, 2011):

Experiments:
[1] = system: Mus musculus; test: Antidiabetic activity in diet-induced obese C57BL6 mouse assessed as reduction in body weight gain at 60 mg/kg, po BID; assay type: functional; design: scale not given: the % may be the effect or the level left
Summary of the method: (§1)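 Male C57/Bl6 mice were fed a high fat diet for at least 18 weeks from 6 weeks of age, then given vehicle (1% methocel, bid) for 7 days and randomized by body weight. Oral dosing (qd or bid) ran for 28 days, with n = 8–10/group. Body weight, food intake and skin/eye scores were recorded twice weekly.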

[2] = system: Zone of skin; test: Drug uptake in skin of C57BL6 mouse at 10 mg/kg, po measured 6 hrs post dose; assay type: ADME, organism-based; design: dose 10 mg/kg, route oral; conditions: in vivo
[3] = Drug level in harderian gland of diet-induced obese C57BL6 mouse at 20 mg/kg, po BID; assay type: ADME, organism-based; design: dose 20 mg/kg, route oral; conditions: in vivo, read-out: Drug uptake
Summary of the method: (§2)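 eDIO mice were dosed orally for 4 weeks, either 20 mg/kg bid or 5 mg/kg qd. Liver, Harderian gland and skin were taken at trough at study termination, and compound concentration was measured by LC-MS.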

[4] = Drug uptake in skin of female rhesus monkey at 5 mg/kg, po measured 6 hrs post dose; assay type: ADME, organism-based, Macaca mulatta, Zone of skin; design: dose 5 mg/kg, route oral; conditions: in vivo
[5] = Drug uptake in eye of female rhesus monkey at 5 mg/kg, po measured 6 hrs post dose; assay type: ADME, organism-based, Macaca mulatta; design: dose 5 mg/kg, route oral; conditions: in vivo
[6] = system: Mus musculus; test: Antidiabetic activity in po dosed diet-induced obese fasted C57BL6 mouse assessed as increase in glucose clearance administered 1 hr before glucose challenge measured 12 hrs thereafter by OGTT; assay type: functional; conditions: in the assay text read “2 hrs” for “12 hrs”
Summary of the method: (§3)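 Male C57/Bl6 mice were kept on a high fat diet for at least 14 weeks from 6 weeks of age, then fasted 16 h. Compound was given orally 1 h before a 2 g/kg oral glucose load.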

[7] = system: Liver; test: Drug uptake in liver of Sprague-Dawley rat at 10 mg/kg, po measured 6 hrs post dose; assay type: ADME, organism-based; design: dose 10 mg/kg, route oral; conditions: in vivo
[8] = Oral bioavailability in rat; assay type: ADME, organism-based; conditions: in vivo
[9] = system: Mus musculus; test: Toxicity in diet-induced obese C57BL6 mouse assessed as adverse effect in eye at 20 to 60 mg/kg, po BID measured within 4 weeks; assay type: organism-based; design: dose 20-60 mg/kg, route oral; conditions: in vivo, 672 h
Summary of the method: (§4)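 Male C57/Bl6 mice on high fat diet for at least 18 weeks from 6 weeks of age. Given 7 days vehicle run-in (1% methocel bid), then randomized by body weight and dosed orally at 20 or 60 mg/kg bid for 28 days (n = 8–10/group). Skin (hair loss/lesion) and eye (squint to closure) scored 0–3 twice weekly.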

[10] = system: Mus musculus; test: Toxicity in diet-induced obese C57BL6 mouse assessed as reduction in food intake at 20 to 60 mg/kg, po BID; assay type: organism-based; design: dose 20-60 mg/kg, route oral; conditions: in vivo
Summary of the method: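 Obese male C57/Bl6 mice after at least 18 weeks of high fat diet and a 7-day vehicle run-in, randomized by body weight. Dosed orally at 20 or 60 mg/kg bid for 28 days (n = 8–10/group). Food consumption monitored twice weekly.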

[11] = system: Liver; test: Drug uptake in liver of C57BL6 mouse at 10 mg/kg, po measured 6 hrs post dose; assay type: ADME, organism-based; design: dose 10 mg/kg, route oral; conditions: in vivo
[12] = system: Liver; test: Drug level in liver of diet-induced obese C57BL6 mouse at 20 mg/kg, po BID; assay type: ADME, organism-based; design: dose 20 mg/kg, route oral; conditions: in vivo, read-out: Drug uptake; summary of the method: as §2
[13] = system: Mus musculus; test: Antidiabetic activity in diet-induced obese C57BL6 mouse assessed as reduction in glucose AUC at 7 to 30 mg/kg, po administered 1 hr before oral glucose administration measured 2 hrs thereafter; assay type: functional; conditions: dose mg/kg 7-30; summary of the method: as §3
[14] = system: Liver; test: Drug uptake in liver of Beagle dog at 5 mg/kg, po measured 6 hrs post dose; assay type: ADME, organism-based, Canis lupus familiaris; design: dose 5 mg/kg, route oral; conditions: in vivo
[15] = system: Mus musculus; test: Antidiabetic activity in diet-induced obese C57BL6 mouse assessed as reduction in body weight gain at 20 mg/kg, po BID; assay type: functional; design: scale not given: the % may be the effect or the level left; summary of the method: as §1
[16] = Oral bioavailability in mouse; assay type: ADME, organism-based; conditions: in vivo
Summary of the method: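 Fasted male C57BL6 mice given 2 mg/kg IV and 10 mg/kg PO. Plasma drug levels measured by LC-MS/MS, mean of n = 3 animals, and PK parameters derived from these.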

[17] = Drug uptake in liver of female rhesus monkey at 5 mg/kg, po measured 6 hrs post dose; assay type: ADME, organism-based, Macaca mulatta; design: dose 5 mg/kg, route oral; conditions: in vivo
[18] = Drug uptake in skin of Beagle dog at 5 mg/kg, po measured 6 hrs post dose; assay type: ADME, organism-based, Canis lupus familiaris, Zone of skin; design: dose 5 mg/kg, route oral; conditions: in vivo
[19] = system: Mus musculus; test: Inhibition of SCD activity in liver of diet-induced obese C57BL6 mouse assessed as reduction in desaturation induces at 20 mg/kg, po BID administered for 4 weeks; assay type: functional; conditions: 672 h
[20] = Oral bioavailability in dog; assay type: ADME, organism-based, Canis lupus familiaris; conditions: in vivo
[21] = system: Mus musculus; test: Antidiabetic activity in diet-induced obese C57BL6 mouse assessed as reduction in glucose AUC at 7 to 10 mg/kg, po administered 1 hr before oral glucose administration measured 2 hrs thereafter; assay type: functional; conditions: dose mg/kg 7-10
[22] = Drug uptake in eye of Beagle dog at 5 mg/kg, po measured 6 hrs post dose; assay type: ADME, organism-based, Canis lupus familiaris; design: dose 5 mg/kg, route oral; conditions: in vivo
[23] = target: T1, Acyl-CoA desaturase 1 (Rattus norvegicus, UniProt P07308); test: Inhibition of SCD-1 activity in Sprague-Dawley rat microsome assessed as reduction in [I-14C] stearoyl CoA desaturation by scintillation counting; assay type: microsomes
T1 sequence (P07308 whole entry): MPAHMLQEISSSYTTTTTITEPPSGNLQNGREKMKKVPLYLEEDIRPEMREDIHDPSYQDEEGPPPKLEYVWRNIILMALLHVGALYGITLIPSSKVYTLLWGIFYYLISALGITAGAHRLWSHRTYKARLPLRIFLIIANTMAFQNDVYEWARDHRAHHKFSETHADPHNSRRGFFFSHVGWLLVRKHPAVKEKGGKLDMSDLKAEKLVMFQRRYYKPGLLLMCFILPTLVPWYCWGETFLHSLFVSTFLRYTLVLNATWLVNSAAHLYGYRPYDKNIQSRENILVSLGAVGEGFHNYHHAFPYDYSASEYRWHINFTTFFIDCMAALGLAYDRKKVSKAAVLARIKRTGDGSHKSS

[24] = system: Mus musculus; test: Antidiabetic activity in diet-induced obese C57BL6 mouse assessed as reduction in glucose AUC at 3 to 7 mg/kg, po administered 1 hr before oral glucose administration measured 2 hrs thereafter; assay type: functional; conditions: dose mg/kg 3-7
[25] = target: T1, Acyl-CoA desaturase 1; test: Inhibition of rat SCD-1
[26] = system: Mus musculus; test: Toxicity in diet-induced obese C57BL6 mouse assessed as adverse effect in skin at 20 to 60 mg/kg, po BID measured within 4 weeks; assay type: organism-based; design: dose 20-60 mg/kg, route oral; conditions: in vivo, 672 h; summary of the method: as §4
[27] = Drug uptake in eye of C57BL6 mouse at 10 mg/kg, po measured 6 hrs post dose; assay type: ADME, organism-based; design: dose 10 mg/kg, route oral; conditions: in vivo
[28] = Apparent permeability across pig LLC-PK1 cells; assay type: ADME, cell-based, Sus scrofa
[29] = Drug uptake in eye of Sprague-Dawley rat at 10 mg/kg, po measured 6 hrs post dose; assay type: ADME, organism-based; design: dose 10 mg/kg, route oral; conditions: in vivo
[30] = target: T1, Acyl-CoA desaturase 1; test: Inhibition of SCD-1 activity in Sprague-Dawley rat Hepatocytes expressing organic anion transporting polypeptides assessed as reduction in [I-14C] […] desaturation by scintillation counting; assay type: cell-based, Hepatocyte
Summary of the method: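 Rat hepatocytes (4 × 10^6 cells/mL) were preincubated with compound for 15 min at 37 °C/5% CO2. 14C-stearic acid (final 0.5 μCi/mL) was then added for 1 h with shaking. Cells were washed, hydrolyzed in 2N NaOH at 75 °C for 1 h, acidified and extracted. Radiolabeled oleic and stearic acids were quantified by HPLC with flow scintillation detection. Mean of at least n = 3.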

[31] = system: Zone of skin; test: Drug uptake in skin of Sprague-Dawley rat at 10 mg/kg, po measured 6 hrs post dose; assay type: ADME, organism-based; design: dose 10 mg/kg, route oral; conditions: in vivo

O=C(O)Cn1nnc(-c2cc(N3CCC(Oc4cc(F)ccc4Br)CC3)no2)n1 [MK-8245]
Activity [1]: 5% | Drug uptake [2]: Active | concentration [3]: 900 nM | Drug uptake [4]: Active | Drug uptake [5]: Active | ED50 [6]: 7 mg/kg | Drug uptake [7]: Active | bioavailability [8]: 28% | Activity [9]: Non-toxic | Activity [10]: Non-toxic | Drug uptake [11]: Active | concentration [12]: 5 µM | inhibition (INH) [13]: 89% | Drug uptake [14]: Active | Activity [15]: 5% | bioavailability [16]: 12% | Drug uptake [17]: Active | Drug uptake [18]: Active | inhibition in vivo at 20 mg/kg [19]: 63% | bioavailability [20]: 40% | inhibition (INH) [21]: 60% | Drug uptake [22]: Active | IC50 [23]: 3 nM | inhibition (INH) [24]: 36% | IC50 [25]: 3 nM | Activity [26]: Non-toxic | Drug uptake [27]: Active | Papp [28]: 3.8 ×10⁻⁶ cm/s | Drug uptake [29]: Active | IC50 [30]: 68 nM | Drug uptake [31]: Active
